From ChEMBL document CHEMBL3580617, “Discovery of Benzimidazole CYP11B2 Inhibitors with in Vivo Activity in Rhesus Monkeys” (ACS Med Chem Lett, 2015)
Active and inactive are the calls of the source. No cut-off for these calls is given here.

How the values were obtained:
[1] = Oral bioavailability in Sprague-Dawley rat at 2 mg/kg by LC-MS/MS method; assay type: ADME, organism-based; conditions: in vivo
Outline: (§1)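 In the rat pharmacokinetic study, AUC was normalized for dose (μM·h·kg/mg), plasma clearance was expressed in mL/min/kg, and oral bioavailability was calculated.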

[2] = Plasma clearance in Sprague-Dawley rat at 2 mg/kg, po or 1 mg/kg, iv by LC-MS/MS method; assay type: ADME, organism-based; outline: as §1
Homo sapiens [3] = organism: Homo sapiens; assay: Selectivity index, ratio of IC50 for human CYP11B1 to IC50 for human CYP11B2
Outline: (§2)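 Human CYP11B2 and CYP11B1 inhibition was tested in cell-based assays. Selectivity was taken as the hCYP11B1 IC50 divided by the hCYP11B2 IC50.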

Aromatase = target: T1, Aromatase (Homo sapiens, UniProt P11511); assay: Inhibition of CYP19 (unknown origin) using MFC substrate incubated for 30 mins
T1 sequence (P11511 whole entry): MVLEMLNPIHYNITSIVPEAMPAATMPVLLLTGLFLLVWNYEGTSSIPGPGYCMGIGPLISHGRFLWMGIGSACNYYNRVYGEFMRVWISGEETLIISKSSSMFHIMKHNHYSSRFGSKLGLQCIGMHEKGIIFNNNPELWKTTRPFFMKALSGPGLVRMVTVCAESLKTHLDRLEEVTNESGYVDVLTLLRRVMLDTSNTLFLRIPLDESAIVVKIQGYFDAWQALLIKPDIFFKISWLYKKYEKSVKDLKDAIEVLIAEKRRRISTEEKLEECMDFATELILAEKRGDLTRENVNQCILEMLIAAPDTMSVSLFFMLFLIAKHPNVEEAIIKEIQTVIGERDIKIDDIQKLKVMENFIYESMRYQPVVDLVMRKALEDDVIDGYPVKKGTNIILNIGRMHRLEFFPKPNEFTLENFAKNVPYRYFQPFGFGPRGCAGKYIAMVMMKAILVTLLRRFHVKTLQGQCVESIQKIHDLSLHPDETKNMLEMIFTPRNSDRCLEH

Rattus norvegicus = assay: Dose normalized AUC in Sprague-Dawley rat at 2 mg/kg, po or 1 mg/kg, iv by LC-MS/MS method; assay type: ADME, organism-based; conditions: in vivo; outline: as §1
[4] = Fraction unbound in rat plasma at […] incubated for 4 hrs by equilibrium dialysis and LC/MS method; assay type: ADME, cell-free
Steroid 21-hydroxylase = target: T2, Steroid 21-hydroxylase (Homo sapiens, UniProt P08686); assay: Inhibition of human CYP21 expressed in COS7 cells incubated for 1 hr before […] substrate addition by HTRF-based assay; assay type: cell-based, COS-7
T2 sequence (P08686 whole entry): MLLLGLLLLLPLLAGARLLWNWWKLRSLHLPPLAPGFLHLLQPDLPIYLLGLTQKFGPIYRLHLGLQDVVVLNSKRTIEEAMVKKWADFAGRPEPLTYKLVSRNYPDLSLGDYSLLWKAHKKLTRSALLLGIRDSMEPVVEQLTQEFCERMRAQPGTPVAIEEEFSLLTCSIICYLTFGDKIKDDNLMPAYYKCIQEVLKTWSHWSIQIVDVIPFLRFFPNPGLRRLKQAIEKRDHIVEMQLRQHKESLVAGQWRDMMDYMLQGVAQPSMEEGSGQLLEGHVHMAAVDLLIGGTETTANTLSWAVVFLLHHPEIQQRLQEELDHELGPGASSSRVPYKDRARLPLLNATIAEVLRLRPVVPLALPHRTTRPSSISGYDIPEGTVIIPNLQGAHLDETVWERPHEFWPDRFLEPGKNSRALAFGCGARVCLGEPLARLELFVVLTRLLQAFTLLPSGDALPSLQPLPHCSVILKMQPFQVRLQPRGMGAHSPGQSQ

[5] = target: T3, Steroid 17-alpha-hydroxylase/17,20 lyase (Homo sapiens, UniProt P05093); assay: Inhibition of human CYP17 expressed in COS7 cells incubated for 1 hr before 17-hydroxypregnenolone substrate addition by EIA method; assay type: cell-based, COS-7
T3 sequence (P05093 whole entry): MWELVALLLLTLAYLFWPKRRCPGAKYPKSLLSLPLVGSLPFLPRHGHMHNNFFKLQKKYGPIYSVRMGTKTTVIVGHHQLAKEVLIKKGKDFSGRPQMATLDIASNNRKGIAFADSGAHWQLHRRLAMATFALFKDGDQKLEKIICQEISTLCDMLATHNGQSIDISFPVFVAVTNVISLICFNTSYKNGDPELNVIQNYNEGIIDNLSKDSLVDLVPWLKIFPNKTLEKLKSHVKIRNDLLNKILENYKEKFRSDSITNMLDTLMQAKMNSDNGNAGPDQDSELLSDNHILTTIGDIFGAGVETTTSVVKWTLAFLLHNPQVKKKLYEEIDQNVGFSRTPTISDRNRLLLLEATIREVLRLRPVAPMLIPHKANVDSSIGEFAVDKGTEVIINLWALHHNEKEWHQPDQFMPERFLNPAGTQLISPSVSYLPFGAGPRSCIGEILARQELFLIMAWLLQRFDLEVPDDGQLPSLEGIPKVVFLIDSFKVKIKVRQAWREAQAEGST

Cytochrome P450 2D6 = Cytochrome P450 2D6 (Homo sapiens, UniProt P10635); assay: Inhibition of CYP2D6 (unknown origin); assay type: ADME
Cytochrome P450 2D6, sequence (P10635 whole entry): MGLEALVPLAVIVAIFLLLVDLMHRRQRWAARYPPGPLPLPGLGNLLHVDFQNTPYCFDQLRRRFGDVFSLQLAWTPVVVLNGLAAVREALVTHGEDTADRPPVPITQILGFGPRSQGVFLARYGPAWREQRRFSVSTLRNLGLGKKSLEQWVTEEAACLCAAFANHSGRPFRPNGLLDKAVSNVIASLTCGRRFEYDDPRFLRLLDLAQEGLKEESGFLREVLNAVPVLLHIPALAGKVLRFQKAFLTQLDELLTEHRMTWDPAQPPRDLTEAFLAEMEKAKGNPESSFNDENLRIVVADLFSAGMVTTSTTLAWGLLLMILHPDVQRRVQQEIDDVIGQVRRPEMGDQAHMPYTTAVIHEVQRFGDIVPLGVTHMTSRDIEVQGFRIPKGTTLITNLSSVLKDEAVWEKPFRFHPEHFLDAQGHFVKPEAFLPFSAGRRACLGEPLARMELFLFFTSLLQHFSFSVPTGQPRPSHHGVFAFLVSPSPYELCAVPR

[6] = target: T4, Cytochrome P450 11B2, mitochondrial (Rattus norvegicus, UniProt P30099); assay: Inhibition of rat CYP11B2 expressed in V79 cells incubated for 1 hr before 11-deoxycorticosterone substrate addition by HTRF-based assay; assay type: cell-based; conditions: v79, 1 h
T4 sequence (P30099 whole entry): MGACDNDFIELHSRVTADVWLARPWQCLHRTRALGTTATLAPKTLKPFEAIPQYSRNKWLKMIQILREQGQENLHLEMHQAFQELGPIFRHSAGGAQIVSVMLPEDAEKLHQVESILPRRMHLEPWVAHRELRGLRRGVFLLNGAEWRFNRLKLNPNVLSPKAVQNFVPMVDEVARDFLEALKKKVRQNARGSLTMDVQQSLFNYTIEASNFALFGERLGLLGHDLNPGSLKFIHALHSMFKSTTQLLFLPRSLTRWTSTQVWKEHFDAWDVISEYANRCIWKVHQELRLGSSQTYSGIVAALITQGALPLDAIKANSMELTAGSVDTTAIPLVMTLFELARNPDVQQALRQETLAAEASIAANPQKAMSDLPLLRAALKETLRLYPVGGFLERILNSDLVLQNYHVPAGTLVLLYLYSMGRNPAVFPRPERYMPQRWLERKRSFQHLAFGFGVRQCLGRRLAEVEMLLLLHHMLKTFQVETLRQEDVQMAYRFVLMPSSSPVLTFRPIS

[7] = Intrinsic clearance in rat liver microsomes at […] incubated for 10 mins before NADPH addition by LC/MS method; assay type: ADME; conditions: read-out: CLH
Cytochrome P450 2C9 = Cytochrome P450 2C9 (Homo sapiens, UniProt P11712); assay: Inhibition of CYP2C9 (unknown origin); assay type: ADME
Cytochrome P450 2C9, sequence (P11712 whole entry): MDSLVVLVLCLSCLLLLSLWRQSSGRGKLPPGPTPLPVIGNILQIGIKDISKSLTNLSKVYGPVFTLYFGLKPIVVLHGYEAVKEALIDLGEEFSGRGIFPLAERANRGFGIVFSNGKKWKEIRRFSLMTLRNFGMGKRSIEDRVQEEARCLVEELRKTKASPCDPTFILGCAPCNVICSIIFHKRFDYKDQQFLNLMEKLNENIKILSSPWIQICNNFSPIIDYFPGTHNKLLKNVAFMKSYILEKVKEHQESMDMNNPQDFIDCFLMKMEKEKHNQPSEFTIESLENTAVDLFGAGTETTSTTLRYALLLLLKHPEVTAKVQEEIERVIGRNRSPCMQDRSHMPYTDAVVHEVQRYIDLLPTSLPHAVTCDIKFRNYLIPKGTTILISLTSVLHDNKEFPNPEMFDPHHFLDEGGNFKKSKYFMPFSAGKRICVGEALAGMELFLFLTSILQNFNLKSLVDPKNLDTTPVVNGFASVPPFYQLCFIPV

Homo sapiens [8] = organism: Homo sapiens; assay: Selectivity index, ratio of IC50 for CYP19 (unknown origin) to IC50 for human CYP11B2
V79 = assay: Inhibition of rhesus monkey CYP11B2 expressed in V79 cells incubated for 1 hr before 11-deoxycorticosterone substrate addition by HTRF-based assay; assay type: cell-based; conditions: Macaca mulatta
Cytochrome P450 3A4 = Cytochrome P450 3A4 (Homo sapiens, UniProt P08684); assay: Inhibition of CYP3A4 (unknown origin); assay type: ADME
Cytochrome P450 3A4, sequence (P08684 whole entry): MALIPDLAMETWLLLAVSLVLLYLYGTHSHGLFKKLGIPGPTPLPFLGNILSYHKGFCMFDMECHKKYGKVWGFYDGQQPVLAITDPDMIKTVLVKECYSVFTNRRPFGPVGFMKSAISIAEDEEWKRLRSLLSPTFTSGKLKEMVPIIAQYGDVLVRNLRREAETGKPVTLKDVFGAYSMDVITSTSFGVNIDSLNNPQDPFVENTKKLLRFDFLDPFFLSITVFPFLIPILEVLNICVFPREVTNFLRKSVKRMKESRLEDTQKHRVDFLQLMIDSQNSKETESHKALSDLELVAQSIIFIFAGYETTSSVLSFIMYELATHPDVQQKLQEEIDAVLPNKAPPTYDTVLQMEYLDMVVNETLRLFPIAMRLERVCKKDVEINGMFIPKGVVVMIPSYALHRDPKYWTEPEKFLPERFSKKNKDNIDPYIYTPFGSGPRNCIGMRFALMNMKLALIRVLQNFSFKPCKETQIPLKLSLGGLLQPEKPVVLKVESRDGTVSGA

Rhesus monkey [9] = conditions: Macaca mulatta; 1 mg/kg
[10] = target: T5, Cytochrome P450 11B2, mitochondrial (Homo sapiens, UniProt P19099); assay: Inhibition of human CYP11B2 expressed in V79 cells incubated for 1 hr before 11-deoxycorticosterone substrate addition by HTRF-based assay; assay type: cell-based; outline: as §2
T5 sequence (P19099 whole entry): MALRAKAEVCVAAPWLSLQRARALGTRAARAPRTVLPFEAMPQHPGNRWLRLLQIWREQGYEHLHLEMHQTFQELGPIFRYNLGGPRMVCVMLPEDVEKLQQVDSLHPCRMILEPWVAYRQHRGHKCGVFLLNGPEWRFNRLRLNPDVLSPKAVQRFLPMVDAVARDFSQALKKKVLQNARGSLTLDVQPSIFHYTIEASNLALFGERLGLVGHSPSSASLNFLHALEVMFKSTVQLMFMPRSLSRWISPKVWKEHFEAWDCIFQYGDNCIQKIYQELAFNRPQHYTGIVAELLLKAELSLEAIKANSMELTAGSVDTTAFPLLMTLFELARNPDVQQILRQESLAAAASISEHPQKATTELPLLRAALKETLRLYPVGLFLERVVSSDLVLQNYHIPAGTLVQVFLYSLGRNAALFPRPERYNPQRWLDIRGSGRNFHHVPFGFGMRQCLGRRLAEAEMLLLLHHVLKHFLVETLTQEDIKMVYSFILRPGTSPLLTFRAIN

[11] = target: T6, Cytochrome P450 11B1, mitochondrial (Homo sapiens, UniProt P15538); assay: Inhibition of human CYP11B1 expressed in V79 cells incubated for 1 hr before 11-deoxycortisol substrate addition by HTRF-based assay; assay type: cell-based; outline: as §2
T6 sequence (P15538 whole entry): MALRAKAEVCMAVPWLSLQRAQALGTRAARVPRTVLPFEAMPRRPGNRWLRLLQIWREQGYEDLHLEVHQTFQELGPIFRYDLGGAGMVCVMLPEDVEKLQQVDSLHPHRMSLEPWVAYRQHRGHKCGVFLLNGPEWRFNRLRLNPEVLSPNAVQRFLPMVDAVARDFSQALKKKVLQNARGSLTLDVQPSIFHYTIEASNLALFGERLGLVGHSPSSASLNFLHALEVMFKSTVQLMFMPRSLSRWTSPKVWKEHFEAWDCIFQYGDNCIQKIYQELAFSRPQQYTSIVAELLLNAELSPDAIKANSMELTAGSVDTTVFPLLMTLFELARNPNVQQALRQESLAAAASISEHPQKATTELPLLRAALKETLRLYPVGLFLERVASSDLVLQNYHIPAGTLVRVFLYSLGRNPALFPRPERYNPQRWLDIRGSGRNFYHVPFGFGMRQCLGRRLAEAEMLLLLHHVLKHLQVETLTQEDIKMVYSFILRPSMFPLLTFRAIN

[12] = Oral bioavailability in rhesus monkey at 1 mg/kg by LC-MS/MS method; assay type: ADME, organism-based, Macaca mulatta; conditions: in vivo
Homo sapiens [13] = organism: Homo sapiens; assay: Selectivity index, ratio of IC50 for CYP2D6 (unknown origin) to IC50 for human CYP11B2
[14] = Plasma clearance in rhesus monkey at 1 mg/kg, po or 0.5 mg/kg, iv by LC-MS/MS method; assay type: ADME, organism-based, Macaca mulatta
[15] = Intrinsic clearance in rhesus monkey liver microsomes at […] incubated for 10 mins before NADPH addition by LC/MS method; assay type: ADME, Macaca mulatta; conditions: read-out: CLH
Homo sapiens [16] = organism: Homo sapiens; assay: Selectivity index, ratio of IC50 for CYP2C9 (unknown origin) to IC50 for human CYP11B2
Rhesus monkey [17] = assay: Dose normalized AUC in rhesus monkey at 1 mg/kg, po or 0.5 mg/kg, iv by LC-MS/MS method; assay type: ADME, organism-based, Macaca mulatta; conditions: in vivo
Homo sapiens [18] = organism: Homo sapiens; assay: Selectivity index, ratio of IC50 for CYP3A4 (unknown origin) to IC50 for human CYP11B2

With `CC(C)(O)c1cncc(-c2nc3cc(F)c(F)cc3n2C2CC2)c1` the bioavailability [1] was 94%, the clearance [2] was 7 mL/min/kg and the Ratio IC50 (Homo sapiens [3]) was 140. For the same molecule, the IC50 (Aromatase) was 1.27 µM, the AUC/dose (Rattus norvegicus) was 6.55 µM·kg·h/mg and the fraction unbound at 4 h [4] was 0.14. The IC50 (Steroid 21-hydroxylase) was over 10 µM, the IC50 [5] was over 10 µM and the “inhibition (INH)” value (Cytochrome P450 2D6) was “Not Active”. The “inhibition (INH)” value [6] was “Not Active”, the CLint scaled [7] was under 20 mL/min/kg and the “inhibition (INH)” value (Cytochrome P450 2C9) was “Not Active”. The Ratio IC50 (Homo sapiens [8]) was 500, the inhibition (V79) was “Active” and the IC50 (Cytochrome P450 3A4) was over 50 µM.

With `N#Cc1ccc(C2CCCc3cncn32)cc1` (stereo unspecified) the inhibition (Rhesus monkey [9]) was “Active”.

`Cc1c(F)cncc1-c1nc2cc(F)c(F)cc2n1C1CC1` gave an IC50 [10] of 0.0005 µM, an IC50 [11] of 0.258 µM and a Ratio IC50 (Homo sapiens [3]) of 553. For the same molecule, the bioavailability [12] was 88%, the Ratio IC50 (Homo sapiens [13]) was over 1000 and the IC50 (Steroid 21-hydroxylase) was over 10 µM. The clearance [14] was 19 mL/min/kg, the CLint scaled [15] was under 20 mL/min/kg and the IC50 [5] was over 10 µM. For the same molecule, the Ratio IC50 (Homo sapiens [16]) was over 1000, the “inhibition (INH)” value [6] was “Not Active” and the AUC/dose (Rhesus monkey [17]) was 2.49 µM·kg·h/mg. For the same molecule, the Ratio IC50 (Homo sapiens [18]) was over 1000, the inhibition (V79) was “Active” and the IC50 (Cytochrome P450 3A4) was 8.24 µM.
